Activity calls are given as the source filed them. No cut-off for these calls is given here.
Key:
[1] = system: C2C12; assay: Induction of 2-deoxy-[3H]-glucose uptake in mouse C2C12 cells at 10 uM after 2 hrs by liquid scintillation counting analysis relative to control; type: functional
Outline: (§1)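 C2C12 myoblasts grown in DMEM/10% FBS, differentiated at confluence in 1% FBS DMEM to day 4. Myotubes serum-starved 3 h (0.2% BSA), 1 h in KRPH buffer pH 7.4, then compound (0.1% DMSO) for 2 h. Uptake of 0.5 μCi/mL 2-deoxy-[3H]-glucose plus 100 μM 2-deoxy-D-glucose for 10 min. Ice-cold PBS wash, SDS/NaOH lysis, scintillation counting normalized to protein. Three independent experiments in triplicate, mean ± SEM.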

[2] = system: C2C12; assay: Potentiation of insulin-induced 2-deoxy-[3H]-glucose uptake in mouse C2C12 cells at 10 uM preincubated with cells followed by insulin induction for 30 mins by liquid scintillation counting analysis relative to control; type: functional
Outline: (§2)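 Differentiated C2C12 myotubes, serum-starved 3 h then 1 h in KRPH buffer pH 7.4, given compound (0.1% DMSO), then 100 nM insulin for 30 min. 2-Deoxy-[3H]-glucose (0.5 μCi/mL) with 100 μM 2-deoxy-D-glucose taken up for 10 min. Cells washed in cold PBS, lysed in 0.1% SDS/0.5 M NaOH, scintillation counted and normalized to total protein. Mean ± SEM, three experiments in triplicate.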

[3] = biological target: T1, Tyrosine-protein phosphatase non-receptor type 1 (Homo sapiens, UniProt P18031); assay: Inhibition of PTP1B (unknown origin) using p-nitrophenyl phosphate as substrate after 30 mins
T1 sequence (P18031 whole entry): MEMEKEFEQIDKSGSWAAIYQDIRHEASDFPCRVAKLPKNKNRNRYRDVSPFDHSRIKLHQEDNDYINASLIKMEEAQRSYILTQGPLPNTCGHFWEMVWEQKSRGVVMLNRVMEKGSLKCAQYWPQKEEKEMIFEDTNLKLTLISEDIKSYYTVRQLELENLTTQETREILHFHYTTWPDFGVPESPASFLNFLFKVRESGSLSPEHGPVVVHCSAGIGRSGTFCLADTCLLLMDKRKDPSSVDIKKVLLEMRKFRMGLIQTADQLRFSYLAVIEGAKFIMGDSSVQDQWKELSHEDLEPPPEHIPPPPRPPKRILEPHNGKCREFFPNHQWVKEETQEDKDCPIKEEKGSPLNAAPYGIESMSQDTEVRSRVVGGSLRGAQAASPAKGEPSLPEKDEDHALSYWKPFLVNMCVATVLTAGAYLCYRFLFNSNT
Outline: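 PTP1B (source not stated) 0.05−0.1 μg with 2 mM p-nitrophenyl phosphate in 50 mM citrate pH 6.0, 0.1 M NaCl, 1 mM EDTA, 1 mM dithiothreitol, ± test compound; 37 °C for 30 min, quenched with 10 M NaOH; p-nitrophenol read at 405 nm; IC50 determined.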

[4] = system: C2C12; assay: Induction of 2-deoxy-[3H]-glucose uptake in mouse C2C12 cells at 5 uM after 2 hrs by liquid scintillation counting analysis; type: functional, cell-based; outline: as §1
[5] = system: C2C12; assay: Potentiation of insulin-induced 2-deoxy-[3H]-glucose uptake in mouse C2C12 cells at 5 uM preincubated with cells followed by insulin induction for 30 mins by liquid scintillation counting analysis; type: functional, cell-based; outline: as §2
[6] = system: C2C12; assay: Induction of 2-deoxy-[3H]-glucose uptake in mouse C2C12 cells at 30 uM after 2 hrs by liquid scintillation counting analysis; type: functional, cell-based; outline: as §1
[7] = system: C2C12; assay: Potentiation of insulin-induced 2-deoxy-[3H]-glucose uptake in mouse C2C12 cells at 30 uM preincubated with cells followed by insulin induction for 30 mins by liquid scintillation counting analysis relative to control; type: functional; outline: as §2

Row | SMILES | IC50 [3] | Activity [1] | Activity [2] | also measured
1 | CC1=C2C(=O)[C@H]3[C@@H](CC[C@@H]4C[C@@H](O)C[C@@H](O)[C@@]43C)[C@@H]2CC[C@]12O[C@@H]1C[C@H](C)CN[C@H]1[C@H]2C | > 30 µM | – | – | –
2 | CN(CCOc1ccc(CC2SC(=O)NC2=O)cc1)c1ccccn1 (stereo not drawn) [ROSIGLITAZONE] | – | – | – | Activity [6]: Active; Activity [7]: 47.3%
3 | C[C@@H]1CN[C@H]2[C@@H](C)[C@@]3(CC[C@@H]4C(=C[C@H]5[C@H]4CC=C4C[C@@H](O)CC[C@@]45C)[C@@]3(C)O)O[C@@H]2C1 | > 30 µM | – | – | –

Second part, led by results:

Row | IC50 [3] | SMILES | Activity [1] | Activity [2] | also measured
4 | 4.7 µM | CC(=O)O[C@H]1CC[C@@]2(C)C(=CC[C@H]3c4ccc([C@H](C)[C@@H]5NC[C@@H](C)C[C@H]5O)c(C)c4C[C@@H]32)C1 | 24.8% | 56% | –
5 | 11.3 µM | CC1=C2C(=O)[C@H]3[C@@H](CC=C4C[C@@H](OC=O)CC[C@@]43C)[C@@H]2CC[C@]12O[C@@H]1C[C@H](C)CN[C@H]1[C@H]2C | 15% | 49.9% | Activity [4]: Active; Activity [5]: Active
6 | > 30 µM | C[C@H]1CC[C@@H]2N(C1)C[C@H]1[C@@H]3C[C@H]4[C@@H](CC=C5C[C@@H](OC=O)CC[C@@]54C)[C@@H]3C[C@H](O)[C@@H]1[C@]2(C)O | – | – | –
